System: HEK-293T
Experiment: Multiplex assay against HEK293T
Type: toxicity, cell-based
Conditions: human
Summary of the method: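 With compound added, live cells were imaged on a CQ1 microscope at 37°C and 5% CO2; staining with Hoechst33342, BioTracker Green Microtubule Cytoskeleton Dye, MitoTracker Red and Annexin V Alexa Fluor 680 had been done at seeding. The CellPathfinder machine-learning gating scheme split cells into Hoechst high-intensity objects or normal cells, normal cells into healthy, pyknosed or fragmented nuclei, and pyknosed cells into mitotic or apoptotic. The tubulin, mitochondrial-mass and membrane-permeability phenotypes are per cents of healthy-nucleus cells.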

[1] = 12 h, 1 µM, compound concentration 1 uM, replicate 1
[2] = 12 h, 1 µM, compound concentration 1 uM, replicate 2
[3] = 12 h, 10 µM, compound concentration 10 uM, replicate 1
[4] = 12 h, 10 µM, compound concentration 10 uM, replicate 2
[5] = 24 h, 1 µM, compound concentration 1 uM, replicate 1
[6] = 24 h, 1 µM, compound concentration 1 uM, replicate 2
[7] = 24 h, 10 µM, compound concentration 10 uM, replicate 1
[8] = 24 h, 10 µM, compound concentration 10 uM, replicate 2
[9] = 48 h, 1 µM, compound concentration 1 uM, replicate 1
[10] = 48 h, 1 µM, compound concentration 1 uM, replicate 2
[11] = 48 h, 10 µM, compound concentration 10 uM, replicate 1
[12] = 48 h, 10 µM, compound concentration 10 uM, replicate 2

SMILES: O=C1COc2nccc(-c3ccccc3F)c2CN1Cc1cc(C(F)(F)F)cc(C(F)(F)F)c1
- Population Apoptotic (%) [1]: 31%
- Population Fragmented Nuclei (%) [1]: 8%
- Population Healthy Nuclei (%) [1]: 80%
- Population Hoechst High Intensity Objects (%) [1]: 5%
- Population Membrane Permeable-Phenotype (%) [1]: 0%
- Population Mitochondria Different-Phenotype (%) [1]: 41%
- Population Mitotic Cells (%) [1]: 68%
- Population Normal (%) [1]: 94%
- Population Pyknosed Nuclei (%) [1]: 10%
- Population Tubulin-Different-Phenotype (%) [1]: 27%
- Total Cell Count [1]: 397
- Population Apoptotic (%) [2]: 51%
- Population Fragmented Nuclei (%) [2]: 4%
- Population Healthy Nuclei (%) [2]: 83%
- Population Hoechst High Intensity Objects (%) [2]: 10%
- Population Mitochondria Different-Phenotype (%) [2]: 67%
- Population Mitotic Cells (%) [2]: 48%
- Population Normal (%) [2]: 89%
- Population Pyknosed Nuclei (%) [2]: 11%
- Population Tubulin-Different-Phenotype (%) [2]: 20%
- Total Cell Count [2]: 333
- Population Apoptotic (%) [3]: 38%
- Population Fragmented Nuclei (%) [3]: 10%
- Population Healthy Nuclei (%) [3]: 76%
- Population Hoechst High Intensity Objects (%) [3]: 9%
- Population Membrane Permeable-Phenotype (%) [3]: 0%
- Population Mitochondria Different-Phenotype (%) [3]: 67%
- Population Mitotic Cells (%) [3]: 61%
- Population Normal (%) [3]: 90%
- Population Pyknosed Nuclei (%) [3]: 13%
- Population Tubulin-Different-Phenotype (%) [3]: 68%
- Total Cell Count [3]: 475
- Population Apoptotic (%) [4]: 57%
- Population Fragmented Nuclei (%) [4]: 8%
- Population Healthy Nuclei (%) [4]: 79%
- Population Hoechst High Intensity Objects (%) [4]: 5%
- Population Mitochondria Different-Phenotype (%) [4]: 76%
- Population Mitotic Cells (%) [4]: 42%
- Population Normal (%) [4]: 94%
- Population Pyknosed Nuclei (%) [4]: 12%
- Population Tubulin-Different-Phenotype (%) [4]: 39%
- Total Cell Count [4]: 382
- Population Apoptotic (%) [5]: 21%
- Population Fragmented Nuclei (%) [5]: 8%
- Population Healthy Nuclei (%) [5]: 84%
- Population Hoechst High Intensity Objects (%) [5]: 3%
- Population Membrane Permeable-Phenotype (%) [5]: 0%
- Population Mitochondria Different-Phenotype (%) [5]: 32%
- Population Mitotic Cells (%) [5]: 78%
- Population Normal (%) [5]: 96%
- Population Pyknosed Nuclei (%) [5]: 7%
- Population Tubulin-Different-Phenotype (%) [5]: 23%
- Total Cell Count [5]: 517
- Population Apoptotic (%) [6]: 59%
- Population Fragmented Nuclei (%) [6]: 5%
- Population Healthy Nuclei (%) [6]: 87%
- Population Hoechst High Intensity Objects (%) [6]: 8%
- Population Mitochondria Different-Phenotype (%) [6]: 39%
- Population Mitotic Cells (%) [6]: 40%
- Population Normal (%) [6]: 91%
- Population Pyknosed Nuclei (%) [6]: 6%
- Population Tubulin-Different-Phenotype (%) [6]: 12%
- Total Cell Count [6]: 428
- Population Apoptotic (%) [7]: 52%
- Population Fragmented Nuclei (%) [7]: 10%
- Population Healthy Nuclei (%) [7]: 76%
- Population Hoechst High Intensity Objects (%) [7]: 5%
- Population Membrane Permeable-Phenotype (%) [7]: 0%
- Population Mitochondria Different-Phenotype (%) [7]: 71%
- Population Mitotic Cells (%) [7]: 47%
- Population Normal (%) [7]: 94%
- Population Pyknosed Nuclei (%) [7]: 13%
- Population Tubulin-Different-Phenotype (%) [7]: 68%
- Total Cell Count [7]: 520
- Population Apoptotic (%) [8]: 36%
- Population Fragmented Nuclei (%) [8]: 7%
- Population Healthy Nuclei (%) [8]: 79%
- Population Mitochondria Different-Phenotype (%) [8]: 72%
- Population Mitotic Cells (%) [8]: 63%
- Population Pyknosed Nuclei (%) [8]: 12%
- Population Tubulin-Different-Phenotype (%) [8]: 44%
- Total Cell Count [8]: 492
- Population Apoptotic (%) [9]: 27%
- Population Fragmented Nuclei (%) [9]: 13%
- Population Healthy Nuclei (%) [9]: 80%
- Population Hoechst High Intensity Objects (%) [9]: 2%
- Population Membrane Permeable-Phenotype (%) [9]: 0%
- Population Mitochondria Different-Phenotype (%) [9]: 29%
- Population Mitotic Cells (%) [9]: 72%
- Population Normal (%) [9]: 97%
- Population Pyknosed Nuclei (%) [9]: 6%
- Population Tubulin-Different-Phenotype (%) [9]: 14%
- Total Cell Count [9]: 743
- Population Apoptotic (%) [10]: 38%
- Population Fragmented Nuclei (%) [10]: 9%
- Population Healthy Nuclei (%) [10]: 81%
- Population Hoechst High Intensity Objects (%) [10]: 4%
- Population Mitochondria Different-Phenotype (%) [10]: 23%
- Population Mitotic Cells (%) [10]: 61%
- Population Normal (%) [10]: 95%
- Population Pyknosed Nuclei (%) [10]: 8%
- Population Tubulin-Different-Phenotype (%) [10]: 12%
- Total Cell Count [10]: 574
- Population Apoptotic (%) [11]: 44%
- Population Fragmented Nuclei (%) [11]: 13%
- Population Healthy Nuclei (%) [11]: 75%
- Population Hoechst High Intensity Objects (%) [11]: 3%
- Population Membrane Permeable-Phenotype (%) [11]: 0%
- Population Mitochondria Different-Phenotype (%) [11]: 63%
- Population Mitotic Cells (%) [11]: 55%
- Population Normal (%) [11]: 96%
- Population Pyknosed Nuclei (%) [11]: 11%
- Population Tubulin-Different-Phenotype (%) [11]: 46%
- Total Cell Count [11]: 713
- Population Apoptotic (%) [12]: 56%
- Population Fragmented Nuclei (%) [12]: 11%
- Population Healthy Nuclei (%) [12]: 80%
- Population Hoechst High Intensity Objects (%) [12]: 2%
- Population Mitochondria Different-Phenotype (%) [12]: 51%
- Population Mitotic Cells (%) [12]: 43%
- Population Normal (%) [12]: 97%
- Population Pyknosed Nuclei (%) [12]: 7%
- Population Tubulin-Different-Phenotype (%) [12]: 25%
- Total Cell Count [12]: 669
